Reference: ChEMBL document CHEMBL1135725, “N-Aryl N'-hydroxyguanidines, a new class of NO-donors after selective oxidation by nitric oxide synthases: structure-activity relationship” (J Med Chem, 2002)

What was measured:
[1] = molecular target: T1, Nitric oxide synthase, inducible (Mus musculus) (UniProt P29477); assay: Nitric oxide (NO) formation during oxidation of NADPH and O2, catalyzed by NOS II detected spectrophotometrically using hemoglobin assay.; assay type: functional
T1 sequence (whole entry): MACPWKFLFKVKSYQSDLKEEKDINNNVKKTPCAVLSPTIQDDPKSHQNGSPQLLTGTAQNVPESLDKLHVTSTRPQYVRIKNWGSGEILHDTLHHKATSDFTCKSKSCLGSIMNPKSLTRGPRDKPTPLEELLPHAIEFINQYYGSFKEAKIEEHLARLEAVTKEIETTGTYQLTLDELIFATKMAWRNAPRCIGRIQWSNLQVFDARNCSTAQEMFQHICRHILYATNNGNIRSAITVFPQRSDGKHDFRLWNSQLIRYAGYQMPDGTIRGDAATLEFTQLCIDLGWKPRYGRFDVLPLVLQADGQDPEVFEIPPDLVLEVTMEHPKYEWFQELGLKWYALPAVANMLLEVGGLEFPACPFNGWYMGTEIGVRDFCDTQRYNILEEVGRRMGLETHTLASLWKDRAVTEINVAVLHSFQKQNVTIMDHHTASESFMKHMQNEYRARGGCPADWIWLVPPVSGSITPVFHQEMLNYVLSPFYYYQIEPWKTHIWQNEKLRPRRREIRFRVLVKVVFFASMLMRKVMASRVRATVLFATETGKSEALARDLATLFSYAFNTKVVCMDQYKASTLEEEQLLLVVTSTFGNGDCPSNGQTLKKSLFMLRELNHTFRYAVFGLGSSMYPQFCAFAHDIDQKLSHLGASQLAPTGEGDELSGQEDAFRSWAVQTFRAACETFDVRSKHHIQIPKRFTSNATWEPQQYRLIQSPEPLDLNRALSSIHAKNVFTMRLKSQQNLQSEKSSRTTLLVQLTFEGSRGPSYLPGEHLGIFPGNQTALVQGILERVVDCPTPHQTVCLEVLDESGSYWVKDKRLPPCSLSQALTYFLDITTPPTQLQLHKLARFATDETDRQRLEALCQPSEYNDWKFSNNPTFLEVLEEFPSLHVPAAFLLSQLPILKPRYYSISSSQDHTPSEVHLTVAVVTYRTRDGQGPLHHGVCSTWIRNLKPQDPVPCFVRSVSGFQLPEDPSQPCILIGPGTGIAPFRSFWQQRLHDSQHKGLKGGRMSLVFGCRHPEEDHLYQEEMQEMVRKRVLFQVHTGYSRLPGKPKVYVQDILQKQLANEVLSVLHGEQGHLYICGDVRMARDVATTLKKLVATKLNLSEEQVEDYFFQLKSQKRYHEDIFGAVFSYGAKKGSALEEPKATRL
Summary of the method: (§1)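 Purified recombinant NOS II (E. coli) at 20-30 nM was run at 37 °C in 50 mM HEPES pH 7.4 with 1 mM NADPH, 100 μM BH4, 5 mM DTT, 100 U/mL SOD, 100 U/mL catalase, 12-15 μM oxyhemoglobin and 500 μM substrate, against a buffer reference. The initial rate was followed at 401 nm (ε 34 mM⁻¹ cm⁻¹), or at 577 nm for strongly absorbing compounds (ε 14.5). Values are means ± SD of three to eight experiments.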

[2] = molecular target: Nitric oxide synthase 1 (Rattus norvegicus) (UniProt P29476); assay: Nitric oxide (NO) formation during oxidation of NADPH and O2, catalyzed by NOS I was detected spectrophotometrically using hemoglobin assay; assay type: functional
Summary of the method: (§2)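 Hemoglobin assay with purified recombinant NOS I (rat brain, expressed in S. cerevisiae) or NOS III (E. coli), at 37 °C in 50 mM HEPES pH 7.4. The mix held 1 mM NADPH, 100 μM BH4, 5 mM DTT, SOD/catalase, oxyhemoglobin, 1 mM CaCl2, 10 μg/mL CaM and 500 μM substrate. Methemoglobin formation was read at 401 nm. Activity is given as percent of that with 500 μM NOHA, from three to five experiments.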

[3] = molecular target: T2, Nitric oxide synthase 3 (Mus musculus) (UniProt P70313); assay: Nitric oxide (NO) formation during oxidation of NADPH and O2, catalyzed by NOS III was detected spectrophotometrically using hemoglobin assay; assay type: functional; summary of the method: as §2
T2 sequence (whole entry): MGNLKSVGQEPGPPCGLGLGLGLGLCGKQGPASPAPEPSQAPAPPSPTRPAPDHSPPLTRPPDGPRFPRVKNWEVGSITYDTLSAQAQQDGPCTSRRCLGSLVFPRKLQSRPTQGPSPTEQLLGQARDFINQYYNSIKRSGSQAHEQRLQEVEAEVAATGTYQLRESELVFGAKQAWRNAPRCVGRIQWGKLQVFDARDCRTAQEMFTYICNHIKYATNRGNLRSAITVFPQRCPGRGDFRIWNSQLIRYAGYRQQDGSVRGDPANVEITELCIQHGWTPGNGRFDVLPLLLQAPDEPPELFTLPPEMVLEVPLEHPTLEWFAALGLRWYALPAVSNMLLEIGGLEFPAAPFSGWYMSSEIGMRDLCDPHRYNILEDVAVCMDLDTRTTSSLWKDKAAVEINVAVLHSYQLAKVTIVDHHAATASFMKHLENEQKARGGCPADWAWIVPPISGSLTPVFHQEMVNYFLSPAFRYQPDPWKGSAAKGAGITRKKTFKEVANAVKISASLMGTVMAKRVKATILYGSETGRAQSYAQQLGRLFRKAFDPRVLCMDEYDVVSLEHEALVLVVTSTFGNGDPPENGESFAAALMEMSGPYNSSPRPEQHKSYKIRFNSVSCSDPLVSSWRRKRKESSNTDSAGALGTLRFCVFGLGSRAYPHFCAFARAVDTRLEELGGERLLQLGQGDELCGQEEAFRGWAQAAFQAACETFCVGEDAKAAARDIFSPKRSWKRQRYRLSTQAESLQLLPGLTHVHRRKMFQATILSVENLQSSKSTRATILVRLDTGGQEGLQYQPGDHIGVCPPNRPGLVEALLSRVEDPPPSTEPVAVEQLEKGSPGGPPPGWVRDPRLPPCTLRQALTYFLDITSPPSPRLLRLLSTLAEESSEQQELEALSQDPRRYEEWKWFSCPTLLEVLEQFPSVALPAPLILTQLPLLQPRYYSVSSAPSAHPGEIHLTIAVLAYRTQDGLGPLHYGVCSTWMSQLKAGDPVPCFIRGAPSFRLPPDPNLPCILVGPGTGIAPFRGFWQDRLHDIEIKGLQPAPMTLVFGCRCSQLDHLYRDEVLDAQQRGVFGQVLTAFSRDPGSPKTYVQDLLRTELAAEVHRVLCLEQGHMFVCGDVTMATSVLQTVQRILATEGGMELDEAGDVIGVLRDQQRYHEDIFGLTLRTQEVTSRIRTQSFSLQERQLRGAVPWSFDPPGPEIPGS

[4] = molecular target: T1, Nitric oxide synthase, inducible (Mus musculus); assay: (§3) Kinetic constant for NO formation during transformation of oxyhemoglobin to methemoglobin using NADPH and molecular Oxygen in the presence of (NOS II)
Summary of the method: (§4)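 Recombinant NOS II (E. coli-expressed, purified) assayed at 37 °C in 50 mM HEPES pH 7.4 with 1 mM NADPH, 100 μM BH4, 5 mM DTT, SOD and catalase (100 U/mL each), and 12-15 μM oxyhemoglobin. Substrate was varied from 5 μM to 2.5 mM. Enzyme level was set to keep oxyhemoglobin conversion below 30%. Kinetic constants come from the initial methemoglobin formation rate at 401 nm; three to four experiments.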

[5] = molecular target: T1, Nitric oxide synthase, inducible (Mus musculus); assay: as §3; assay type: functional; summary of the method: as §4
[6] = molecular target: T1, Nitric oxide synthase, inducible (Mus musculus); assay: Nitric oxide (NO) formation during oxidation of NADPH and O2, catalyzed by NOS II was detected spectrophotometrically using hemoglobin assay; assay type: functional; summary of the method: as §1
[7] = molecular target: T1, Nitric oxide synthase, inducible (Mus musculus); assay: Nitric oxide (NO) formation during oxidation by NADPH and O2, catalyzed by NOS II was detected spectrophotometrically using hemoglobin assay; assay type: functional; summary of the method: as §1

Nitric oxide synthase 1 (Rattus norvegicus), sequence (P29476 whole entry): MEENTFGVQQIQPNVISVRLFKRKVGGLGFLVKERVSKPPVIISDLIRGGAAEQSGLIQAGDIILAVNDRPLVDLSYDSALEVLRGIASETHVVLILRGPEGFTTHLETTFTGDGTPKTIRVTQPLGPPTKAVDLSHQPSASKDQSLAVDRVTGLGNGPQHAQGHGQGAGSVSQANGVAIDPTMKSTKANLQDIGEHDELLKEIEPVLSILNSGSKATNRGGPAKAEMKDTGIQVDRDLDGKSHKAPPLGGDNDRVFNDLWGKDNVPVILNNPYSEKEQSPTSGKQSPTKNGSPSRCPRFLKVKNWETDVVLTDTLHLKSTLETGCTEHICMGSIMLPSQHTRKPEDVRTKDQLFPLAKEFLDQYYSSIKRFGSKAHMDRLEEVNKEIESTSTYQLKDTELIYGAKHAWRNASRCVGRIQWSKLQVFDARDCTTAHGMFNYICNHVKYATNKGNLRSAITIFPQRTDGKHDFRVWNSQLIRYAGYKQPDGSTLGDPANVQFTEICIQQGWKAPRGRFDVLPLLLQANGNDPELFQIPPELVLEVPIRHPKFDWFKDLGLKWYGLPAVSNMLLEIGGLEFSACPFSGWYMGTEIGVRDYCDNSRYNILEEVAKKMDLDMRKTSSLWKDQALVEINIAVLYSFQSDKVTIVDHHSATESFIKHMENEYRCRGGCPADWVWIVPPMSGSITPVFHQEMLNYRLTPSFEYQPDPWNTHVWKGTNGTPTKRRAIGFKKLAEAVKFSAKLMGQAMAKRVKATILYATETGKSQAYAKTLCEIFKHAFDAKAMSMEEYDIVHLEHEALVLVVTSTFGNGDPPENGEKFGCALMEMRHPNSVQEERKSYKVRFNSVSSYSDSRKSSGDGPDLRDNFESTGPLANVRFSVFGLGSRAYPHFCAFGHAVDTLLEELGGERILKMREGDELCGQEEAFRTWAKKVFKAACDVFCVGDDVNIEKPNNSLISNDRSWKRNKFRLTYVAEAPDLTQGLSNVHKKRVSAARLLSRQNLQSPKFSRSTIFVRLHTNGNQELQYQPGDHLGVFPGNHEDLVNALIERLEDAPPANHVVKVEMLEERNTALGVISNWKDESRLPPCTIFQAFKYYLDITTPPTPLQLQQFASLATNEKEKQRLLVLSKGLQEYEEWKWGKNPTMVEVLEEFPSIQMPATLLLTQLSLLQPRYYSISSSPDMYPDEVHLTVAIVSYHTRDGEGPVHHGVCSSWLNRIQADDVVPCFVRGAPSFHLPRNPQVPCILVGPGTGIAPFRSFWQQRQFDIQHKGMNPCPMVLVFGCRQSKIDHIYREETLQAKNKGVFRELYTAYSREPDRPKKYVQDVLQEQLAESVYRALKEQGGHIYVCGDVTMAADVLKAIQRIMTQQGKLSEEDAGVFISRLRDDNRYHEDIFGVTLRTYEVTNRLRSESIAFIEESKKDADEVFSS

Compound	NOHA [1] [%]	further results
N/C(=N/c1ccc2c[nH]nc2c1)NO	2.5	–
N/C(=N/c1cccc(Cl)c1)NO	5	–
N/C(=N/c1ccccc1Cl)NO	5	–
N/C(=N\O)c1ccccc1	< 0.2	–
N/C(=N\O)NCCc1ccccc1	6	–
N/C(=N/CCCC(N)C(=O)O)NO (stereo not given)	–	k cat [5]: 7.08 s⁻¹; Activity (nM (nM of NOS)) [6]: 425; Activity (nM (nM of NOS)) [2]: 130; Activity (nM (nM of NOS)) [3]: 65
ON=C(Nc1ccccc1)Nc1ccccc1	< 0.2	–
N/C(=N/c1ccc(C(F)(F)F)cc1)NO	0.5	–
O/N=C/c1ccc(Cl)cc1	< 0.2	–
N/C(=N/c1cccc(C(F)(F)F)c1)NO	2.5	–
N/C(=N/c1ccsc1)NO	9.5	k cat [5]: 0.667 s⁻¹
N=C(NO)Nc1ccccc1	20	k cat [5]: 2.17 s⁻¹; NOHA [2]: 1.5%; NOHA [3]: < 0.2%
N=C(NO)NCc1ccccc1	15	–
CC(C)(C)c1ccc(NC(=N)NO)cc1	–	NOHA [7]: < 0.2%
N/C(=N\O)N1CCc2ccccc2C1	< 0.2	–
N/C(=N/c1cccc(N)c1)NO	3.5	NOHA [2]: 2.5%; NOHA [3]: 6.5%
N=C(NO)Nc1cccc(CN)c1	1.5	–
N/C(=N/c1cccc(CO)c1)NO	6	NOHA [2]: < 0.2%; NOHA [3]: < 0.2%

Further lines, with some results ahead:

NOHA [1] [%]	Compound	further results
< 0.2	N/C(=N/c1ccc(CC(=O)O)cc1)NO	–
8	N/C(=N/c1ccc(N)cc1)NO	NOHA [2]: 4.5%; NOHA [3]: < 0.2%
< 0.2	CC(C(=O)O)c1ccc(NC(=N)NO)cc1 (stereo not given)	–
2	N/C(=N/c1ccc([N+](=O)[O-])cc1)NO	–
13	N=C(NO)Nc1ccc(Cl)cc1	k cat [4]: 1.63 s⁻¹; NOHA [2]: < 0.2%; NOHA [3]: < 0.2%
< 0.2	COc1ccc(N/C(C)=N/O)cc1	–
8	COc1ccc(NC(=N)NO)cc1	k cat [5]: 2.42 s⁻¹; NOHA [2]: 3.5%; NOHA [3]: < 0.2%
< 0.2	N/C(=N\O)c1ccc(Cl)cc1	–
41	N/C(=N/c1ccc(F)cc1)NO	k cat [5]: 5.83 s⁻¹; NOHA [2]: 4.5%; NOHA [3]: < 0.2%
5	COc1ccccc1/N=C(/N)NO	–
< 0.2	COc1ccc(/C=N/O)cc1	–
< 0.2	C/C(=N/c1ccc(Cl)cc1)NO	–
< 0.2	COc1ccc(/C(C)=N/O)cc1	–
< 0.2	C/C(=N\O)c1ccc(Cl)cc1	–
7.5	N/C(=N/c1ccc(Br)cc1)NO	–
< 0.2	N/C(=N/c1ccc(OCC(=O)O)cc1)NO	–
16.5	N/C(=N/c1ccc(O)cc1)NO	k cat [5]: 1.83 s⁻¹; NOHA [2]: 8.5%; NOHA [3]: < 0.2%
17.5	Cc1ccc(NC(=N)NO)cc1	k cat [5]: 4.92 s⁻¹; NOHA [2]: < 0.2%; NOHA [3]: < 0.2%
< 0.2	COc1ccc(C(=N)NO)cc1	–
